Experiments:
[1] = target: T1, Amine oxidase [flavin-containing] A (Homo sapiens, UniProt P21397); assay: Inhibition of recombinant human MAO-A expressed in Pichia pastoris up to 100 uM using kynuramine as substrate by fluorimetric horseradish peroxidase-Amplex Red-coupled assay
T1 sequence (P21397 whole entry): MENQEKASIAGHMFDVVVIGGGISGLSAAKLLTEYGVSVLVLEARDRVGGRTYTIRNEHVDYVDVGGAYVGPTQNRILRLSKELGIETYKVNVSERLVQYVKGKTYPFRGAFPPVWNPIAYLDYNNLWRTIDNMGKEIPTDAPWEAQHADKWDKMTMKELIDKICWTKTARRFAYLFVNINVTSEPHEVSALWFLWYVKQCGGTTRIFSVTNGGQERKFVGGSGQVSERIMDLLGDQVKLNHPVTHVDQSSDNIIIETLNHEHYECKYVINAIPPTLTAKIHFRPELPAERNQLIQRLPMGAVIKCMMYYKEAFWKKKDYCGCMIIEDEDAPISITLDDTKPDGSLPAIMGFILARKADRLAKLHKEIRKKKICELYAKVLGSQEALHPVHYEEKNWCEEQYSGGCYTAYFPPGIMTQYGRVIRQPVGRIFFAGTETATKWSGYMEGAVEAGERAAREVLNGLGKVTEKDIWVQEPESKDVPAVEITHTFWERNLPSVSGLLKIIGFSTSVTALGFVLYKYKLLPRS

[2] = target: T2, Amine oxidase [flavin-containing] B (Homo sapiens, UniProt P27338); assay: Mixed-type inhibition of recombinant human MAO-B expressed in Pichia pastoris using benzylamine as substrate by fluorimetric horseradish peroxidase-Amplex Red-coupled assay
T2 sequence (P27338 whole entry): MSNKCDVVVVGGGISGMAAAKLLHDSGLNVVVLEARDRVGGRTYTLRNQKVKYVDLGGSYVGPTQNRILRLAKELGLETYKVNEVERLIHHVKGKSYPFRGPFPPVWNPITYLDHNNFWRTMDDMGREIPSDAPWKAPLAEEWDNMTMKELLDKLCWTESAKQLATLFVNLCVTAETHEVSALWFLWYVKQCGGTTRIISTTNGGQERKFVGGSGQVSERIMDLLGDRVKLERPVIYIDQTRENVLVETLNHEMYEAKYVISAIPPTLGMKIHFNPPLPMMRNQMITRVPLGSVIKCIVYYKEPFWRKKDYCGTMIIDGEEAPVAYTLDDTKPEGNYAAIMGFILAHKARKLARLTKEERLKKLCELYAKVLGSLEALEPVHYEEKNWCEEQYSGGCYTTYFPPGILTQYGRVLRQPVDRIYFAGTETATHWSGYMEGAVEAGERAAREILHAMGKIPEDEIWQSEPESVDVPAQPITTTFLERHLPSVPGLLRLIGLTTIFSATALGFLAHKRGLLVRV
How it was run: (§1)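 Purified Pichia-expressed human MAO-B, benzylamine substrate, H2O2 detected by HRP-Amplex Red coupling. Initial rates were measured at varying substrate and inhibitor levels. Inhibition mode came from global fits to competitive, mixed, non-competitive and uncompetitive Michaelis-Menten forms, chosen by r², plus double-reciprocal plots ([…] vs 1/[S]).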

[3] = target: T2, Amine oxidase [flavin-containing] B; assay: Non-competitive inhibition of recombinant human MAO-B expressed in Pichia pastoris using benzylamine as substrate by fluorimetric horseradish peroxidase-Amplex Red-coupled assay; how it was run: as §1
[4] = target: T2, Amine oxidase [flavin-containing] B; assay: Tight-binding competitive inhibition of recombinant human MAO-B expressed in Pichia pastoris using benzylamine as substrate by fluorimetric horseradish peroxidase-Amplex Red-coupled assay

Row | inhibition (INH) [1] | inhibition (INH) [2] | inhibition (INH) [3] | Ki [4] | SMILES
1 | Not Active | Active | Active | 31 nM | O=C(Nc1cccc(F)c1)c1coc2ccccc2c1=O
2 | Not Active |  |  | 2930 nM | O=c1c(CNc2cccc(Cl)c2)coc2ccccc12
